ChEMBL document CHEMBL1926532, “Bioactive myrsinol diterpenoids from the roots of Euphorbia prolifera” (J Nat Prod, 2011)

Assays:
SH-SY5Y [1] = assay: Neuroprotective activity against MPP+-induced human SH-SY5Y cell death assessed as cell viability at 10 uM pretreated for 2 hrs prior to MPP+ induction by MTT assay relative to control; format: functional; conditions: read-out: Activity
Method in brief: (§1)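 SH-SY5Y cells in DMEM with 10% FBS and penicillin/streptomycin at 37 °C, 5% CO2. Detached with 1 mM EGTA in PBS for 15 min, seeded at 1 × 10^4 cells/well, grown 24 h. Pretreated 2 h with compound (3, 10, 30 μM), then MPP+ medium. MTT (0.5 mg/mL final) added for 4 h; formazan read at 490 nm. Viability expressed against vehicle control (100). Triplicates, mean ± SEM, ANOVA/Student–Newman–Keuls.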

SH-SY5Y [2] = assay: Neuroprotective activity against MPP+-induced human SH-SY5Y cell death assessed as cell viability at 3 uM pretreated for 2 hrs prior to MPP+ induction by MTT assay relative to control; format: functional; conditions: read-out: Activity; method in brief: as §1
SH-SY5Y [3] = assay: Neuroprotective activity against MPP+-induced human SH-SY5Y cell death assessed as cell viability at 30 uM pretreated for 2 hrs prior to MPP+ induction by MTT assay relative to control; format: functional; conditions: read-out: Activity; method in brief: as §1
SH-SY5Y [4] = assay: Cytotoxicity against human SH-SY5Y cells assessed as cell viability at 3 to 30 uM by MTT assay; format: cell-based

SMILES | viability at 10 µM (SH-SY5Y [1]) [%] | viability at 3 µM (SH-SY5Y [2]) [%] | viability at 30 µM (SH-SY5Y [3]) [%] | Activity (SH-SY5Y [4])
C=C(C)[C@H]1C=C[C@@H](OC(=O)c2ccccc2)[C@@]23CO[C@@](C)([C@H](OC(=O)c4cccnc4)[C@@]4(OC(C)=O)C[C@H](C)[C@H](OC(=O)CC)[C@@H]4[C@@H]2OC(C)=O)[C@H]13 | 87.4 | 77.7 | 96.5 | Non-toxic
CCC(=O)O[C@@H]1[C@@H]2[C@@H](OC(C)=O)[C@@]34CO[C@@](C)([C@H](OC(=O)c5ccccc5)[C@@]2(OC(C)=O)C[C@@H]1C)[C@@H]3[C@@H](C(C)(C)OC(C)=O)C=CC4=O [EUPHORBIAPROLIFERIN D] | 71.3 | 68.7 | 88.6 | 
CCC(=O)O[C@@H]1[C@@H]2[C@@H](OC(C)=O)[C@@]34CO[C@@](C)([C@@H](OC(=O)c5ccccc5)[C@@]2(OC(C)=O)C[C@@H]1C)[C@@H]3[C@@H](C(C)(C)OC(C)=O)C=C[C@H]4OC(C)=O [PROLIFERIN C] | 84.5 | 76.7 | 95.1 | Non-toxic
C=C(C)[C@H]1C=C[C@@H](OC(=O)c2ccccc2)[C@@]23CO[C@@](C)([C@H](OC(C)=O)[C@@]4(OC(C)=O)C[C@H](C)[C@H](OC(=O)CC)[C@@H]4[C@@H]2OC(C)=O)[C@H]13 | 86.5 | 78.1 | 94.2 | 
CCC/C=C/C=C/C=C\CO[C@@H]1[C@@H](C)[C@]2(O)[C@@H]3C=C(C)C(=O)[C@H]3CC(CO)=C[C@H]2[C@@H]2C(C)(C)[C@]12OC(=O)C(C)C | 77.3 | 69.6 | 84.1 | 
CCC(=O)O[C@@H]1[C@@H]2[C@@H](OC(C)=O)[C@@]34CO[C@@](C)([C@@H](OC(=O)C(C)C)[C@@]2(OC(C)=O)C[C@@]1(C)OC(=O)C(C)C)[C@@H]3[C@@H](C(C)(C)OC(C)=O)C=C[C@H]4OC(C)=O (relative stereo) [EUPHORBIAPROLIFERIN A] | 83.5 | 75.1 | 92.7 | 
CCC(=O)O[C@@H]1[C@@H]2[C@@H](OC(C)=O)[C@@]34CO[C@@](C)([C@@H](OC(=O)c5ccccc5)[C@@]2(OC(C)=O)C[C@@]1(C)OC(C)=O)[C@@H]3[C@@H](C(C)(C)OC(C)=O)C=C[C@H]4OC(C)=O [EUPHORPROLITHERIN B] | 81.7 | 70.3 | 92.2 | 
CCC(=O)O[C@@H]1[C@@H]2[C@@H](OC(C)=O)[C@@]34CO[C@@](C)([C@@H](OC(=O)c5ccccc5)[C@@]2(OC(C)=O)C[C@@]1(C)OC(=O)c1ccccc1)[C@@H]3[C@@H](C(C)(C)OC(C)=O)C=C[C@H]4OC(C)=O [PROLIFERIN B] | 95.4 | 82.1 | 112 | Non-toxic
C=C(C)[C@H]1C=C[C@@H](OC(C)=O)[C@@]23CO[C@@](C)([C@H](OC(C)=O)[C@@]4(OC(C)=O)C[C@H](C)[C@H](OC(=O)CC)[C@@H]4[C@H]2OC(C)=O)[C@H]13 [EUPHORBIAPROLIFERIN G] | 78.3 | 65.6 | 88.7 | 
CCCC(=O)O[C@@H]1[C@@H]2[C@@H](OC(C)=O)[C@@]34CO[C@@](C)([C@@H](OC(=O)c5ccccc5)[C@@]2(OC(C)=O)C[C@@H]1C)[C@@H]3[C@@H]1[C@H](C[C@H]4OC(C)=O)C1(C)C [EUPHORBIAPROLIFERIN J] | 89.2 | 79.8 | 104 | Non-toxic
C=C(C)[C@H]1C=C[C@@H](OC(C)=O)[C@@]23CO[C@@](C)([C@H](OC(=O)c4ccccc4)[C@@]4(OC(C)=O)C[C@H](C)[C@H](OC(=O)CC)[C@@H]4[C@H]2OC(C)=O)[C@H]13 [EUPHORBIAPROLIFERIN F] | 87.1 | 74.5 | 93.5 | 
C=C(C)[C@H]1C=C[C@@H](OC(=O)c2ccccc2)[C@@]23CO[C@@](C)([C@@H](OC(=O)c4ccccc4)[C@@]4(OC(C)=O)C[C@H](C)[C@H](OC(=O)CC)[C@@H]4[C@H]2OC(C)=O)[C@H]13 [EUPHORPROLITHERIN C] | 91.5 | 75.5 | 103 | Non-toxic
CCCC(=O)O[C@@H]1[C@@H]2[C@@H](OC(C)=O)[C@@]34CO[C@@](C)([C@@H](OC(=O)c5ccccc5)[C@@]2(OC(C)=O)C[C@@]1(C)OC(=O)c1ccccc1)[C@@H]3[C@@H](C(C)(C)OC(C)=O)C=C[C@H]4OC(C)=O (relative stereo) [EUPHORBIAPROLIFERIN B] | 93.2 | 74.8 | 109 | Non-toxic
CCC(=O)O[C@@H]1[C@@H]2[C@@H](OC(C)=O)[C@@]34CO[C@@](C)([C@@H](OC(=O)c5ccccc5)[C@@]2(OC(C)=O)C[C@@H]1C)[C@@H]3[C@@H]1[C@H](C[C@H]4OC(C)=O)C1(C)C [EUPHORBIAPROLIFERIN I] | 88.9 | 84.8 | 101 | Non-toxic
CC(=O)O[C@@H]1[C@@H]2[C@@H](OC(C)=O)[C@@]34CO[C@@](C)([C@H](OC(=O)c5ccccc5)[C@@]2(O)C[C@@H]1C)[C@@H]3[C@@H]1[C@@H](C[C@]1(C)OC(C)=O)[C@@H](OC(=O)c1ccccc1)C4=O [EUPHORBIAPROLIFERIN E] | 76 | 67.1 | 82.1 | 
CCC(=O)O[C@@H]1[C@@H]2[C@@H](OC(C)=O)[C@@]34CO[C@@](C)([C@@H](OC(=O)c5ccccc5)[C@@]2(OC(C)=O)C[C@@]1(C)OC(=O)C(C)C)[C@@H]3[C@@H](C(C)(C)OC(C)=O)C=C[C@H]4OC(C)=O [PROLIFERIN A] | 85.2 | 74.4 | 97.8 | Non-toxic
CC(=O)O[C@@H]1[C@H]2[C@@H](OC(=O)C(C)C)[C@@H](C)C[C@]2(OC(C)=O)[C@@H](OC(C)=O)[C@]2(C)OC[C@]13C(=O)C=C[C@H](C(C)(C)OC(C)=O)[C@@H]23 [EUPHORBIAPROLIFERIN C] | 75.4 | 68.3 | 81.3 | 
C=C(C)[C@H]1C=C[C@@H](OC(=O)c2ccccc2)[C@@]23CO[C@@](C)([C@H](OC(=O)c4ccccc4)[C@@]4(OC(C)=O)C[C@H](C)[C@H](OC(C)=O)[C@@H]4[C@H]2OC(C)=O)[C@H]13 [EUPHORBIAPROLIFERIN H] | 89.8 | 83.6 | 99.4 | Non-toxic
Nc1nc2c(ncn2[C@@H]2O[C@H](CO)[C@@H](O)[C@H]2O)c(=O)[nH]1 [GUANOSINE] | 77.3 | 68.1 | 87.3 | 
CCC(=O)O[C@@H]1[C@@H]2[C@@H](OC(=O)c3ccccc3)[C@@]3(COC(C)=O)[C@@H]([C@@H]4[C@H](C[C@H]3OC(C)=O)C4(C)C)[C@](C)(OC(C)=O)C(=O)[C@@]2(O)C[C@@H]1C | 70.3 | 61.5 | 78.5 | 
